Data on one compound can be found in ChEMBL document CHEMBL1153564 (Antimicrob Agents Chemother, 2008).

The term ED50 denotes the dose that gives a 50% effect, or the effect in half of the subjects. What is called MIC is the lowest concentration that inhibits growth of the organism. As usually defined, the Cmax is the peak of the concentration-time curve.

The test system of series [1] is Nakaseomyces glabratus. Description: Antifungal activity against Candida glabrata 5376 infected in neutropenic ICR/Swiss mouse candidiasis model assessed as dose required for 1-log10 reduction in […] per kidney administered intraperitoneally every 48 hrs up to 4 days measured per 96 hrs. The format is functional. In outline: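 Neutropenic ICR/Swiss mice infected i.v. with the strain; therapy began 2 h later. Total doses of 1.25–320 mg/kg/96 h were given i.p. as 1, 2, 4 or 6 doses (q96h, q48h, q24h, q16h), three mice per regimen. Kidney CFU were counted after 4 days. Effect is the change from untreated controls at the end of therapy.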

Series [2] concerns Nakaseomyces glabratus. The series is described as follows: Antifungal activity against Candida glabrata 5376 infected in neutropenic ICR/Swiss mouse candidiasis model assessed as reduction of […] in kidney at 20 mg/kg, ip administered 2 hrs postinfection as single dose measured within 1 to 4 hrs post dosing by time-kill assay. The format is functional, organism-based. The arrangement: dose 20 mg/kg. In outline: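 Neutropenic mice were infected i.v. and 2 h later given a single i.p. dose (1.25, 5 or 20 mg/kg). Groups of three treated and three control mice were killed at intervals over 96 h, and kidney CFU were counted on SDA (limit 100 CFU/ml). The post-antifungal effect is t − c: the time for a 1 log10 CFU/kidney increase once serum levels fall below the MIC in treated mice, minus the same time in controls.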

For series [3], the system named is Nakaseomyces glabratus. The series is described as follows: Antifungal activity against Candida glabrata 513 infected in neutropenic ICR/Swiss mouse candidiasis model assessed as dose required to maintain […] burden of 1.83 +/- 0.54 log10CFU per kidney administered intraperitoneally every 24 hrs up to 4 days measured per 24 hrs. The format is functional.
In series [4] the test system is Nakaseomyces glabratus. Description: Antifungal activity against Candida glabrata 33609 infected in neutropenic ICR/Swiss mouse candidiasis model assessed as dose required to maintain […] of 1.83 +/- 0.54 log10CFU per kidney administered intraperitoneally every 24 hrs up to 4 days measured per 24 hrs. The format is functional.
Series [5] concerns Serum. The series is described as follows: Fraction unbound in Candida glabrata 5376-infected neutropenic ICR/Swiss mouse serum at 1.25 mg/kg, ip administered 2 hrs postinfection as single dose. The format is ADME, organism-based. The arrangement: dose 1.25 mg/kg, route intraperitoneal. Particulars: in vivo.
For series [6], the system named is Candida albicans. The series is described as follows: Antifungal activity against Candida albicans K-1 infected in neutropenic ICR/Swiss mouse candidiasis model assessed as dose required for 1-log10 reduction in […] per kidney administered intraperitoneally every 24 hrs up to 4 days measured per 96 hrs. The format is functional. In a few lines:
(§1)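 Neutropenic mice were infected iv with C. albicans K-1 2 h before therapy. Total doses of 1.25, 5, 20, 80 and 320 mg/kg/96 h were split into 1, 2, 4 or 6 ip doses (q96h, q48h, q24h, q16h), three mice per regimen. Effect is the log10 CFU/kidney relative to untreated controls at 96 h. Static and 1-log doses were taken from a Hill model fit.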

Series [7] concerns Candida albicans. Description: Antifungal activity against Candida albicans K-1 infected in neutropenic ICR/Swiss mouse candidiasis model assessed as […] burden per kidney administered intraperitoneally every 48 hrs up to 4 days measured per 96 hrs. The format is functional. Particulars: K-1, Kidney, ip. In a few lines:
as §1

Series [8] concerns Nakaseomyces glabratus. Description: Antifungal activity against Candida glabrata 570 infected in neutropenic ICR/Swiss mouse candidiasis model assessed as dose required for 1-log10 reduction in […] per kidney administered intraperitoneally every 24 hrs up to 4 days measured per 24 hrs. The format is functional. In a few lines: (§2)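 Neutropenic mouse disseminated candidiasis, with i.p. therapy starting 2 h after i.v. infection. Five total doses of 0.078–20 mg/kg/24 h were given q24h for 4 days, three mice per dose. Kidney CFU were counted at the end and compared with untreated controls. The dose giving a 1 log10 CFU/kidney reduction was derived from the sigmoid Hill dose–effect model.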

Series [9] relates to Nakaseomyces glabratus. The series is described as follows: Antifungal activity against Candida glabrata 5592 infected in neutropenic ICR/Swiss mouse candidiasis model assessed as dose required for 1-log10 reduction in […] per kidney administered intraperitoneally every 24 hrs up to 4 days measured per 24 hrs. The format is functional. In a few lines: as §2
Series [10] concerns Candida albicans. The series is described as follows: Antifungal activity against Candida albicans 98-17 assessed as complete growth inhibition after 24 hrs by CLSI end point method. Particulars: 98-17, 24 h. The format is functional. In a few lines:
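CLSI M27-A2 broth dilution. Two end points read against the drug-free control well: partial inhibition (CLSI end point) and complete inhibition. Run in duplicate on four separate occasions; value is the mean. Drug stock in DMSO, diluted in 0.9% NaCl.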

Series [11] deals with Nakaseomyces glabratus. The series is described as follows: Antifungal activity against Candida glabrata 33609 infected in neutropenic ICR/Swiss mouse candidiasis model assessed as fungal count per kidney administered 2 hrs postinfection measured up to 48 hrs. The format is functional. In outline:
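Female ICR/Swiss mice (23–27 g) made neutropenic with cyclophosphamide s.c. (150 mg/kg day −4, 100 mg/kg day −1, 100 mg/kg day +2). Infected by tail vein with 0.1 ml inoculum (~6.1 log10 CFU/ml). Kidneys of untreated mice were homogenised and plated on SDA for 24 h at 35°C. Growth over 48 h is given as log10 CFU/kidney.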

The test system of series [12] is Nakaseomyces glabratus. Description: Antifungal activity against Candida glabrata 37661 assessed as complete growth inhibition after 24 hrs by CLSI end point method. Particulars: Nakaseomyces glabratus, 37661, 24 h. The format is functional. In outline: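 Two end points were read against the drug-free control well: partial growth inhibition (the CLSI end point) and complete inhibition. Run in duplicate on four separate occasions; the value is the mean. Drug stock was made in DMSO and diluted in 0.9% NaCl.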

For series [13], the system named is Candida albicans. The series is described as follows: Antifungal activity against Candida albicans K-1 infected in neutropenic ICR/Swiss mouse candidiasis model assessed as fungal count per kidney administered 2 hrs postinfection measured up to 48 hrs. The format is functional. In outline: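 Untreated neutropenic mice infected via the tail vein (inoculum about 6.1 log10 CFU/ml, 0.1 ml). Growth is the rise in kidney CFU over 48 h. Kidneys were homogenised, serially diluted 1:10 and plated on SDA for 24 h at 35°C. Mean of three mice.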

Series [14] has as its system Mus musculus. The series is described as follows: Cmax in serum of neutropenic ICR/Swiss mouse candidiasis model at 80 mg/kg, ip up to 4 hrs by reverse-phase high-pressure liquid chromatography. The format is ADME, organism-based. Details: dose 80 mg/kg, route intraperitoneal. Particulars: in vivo. In a few lines: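 Infected neutropenic ICR/Swiss mice given single ip doses (5, 20 or 80 mg/kg; 0.2 ml); serum from three isoflurane-anaesthetised mice at 1, 4, 8, 12, 24 and 48 h, stored at −80°C, assayed by reverse-phase HPLC with fluorescence detection, loratadine internal standard, linear 10–50,000 ng/ml. Noncompartmental analysis; half-life by nonlinear least squares.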

The nature of series [15]: Protein binding in Candida albicans K-1 infected neutropenic ICR/Swiss mouse serum after 30 mins by arithmetic dilution method. The format is ADME, organism-based. Particulars: read-out: PB (converted).
Series [16] relates to Candida albicans. The series is described as follows: Antifungal activity against Candida albicans K-1 infected in neutropenic ICR/Swiss mouse candidiasis model assessed as reduction of […] in kidney at 1.25 mg/kg, ip administered 2 hrs postinfection as single dose measured after 96 hrs post dosing by time-kill assay. The format is functional, organism-based. The arrangement: dose 1.25 mg/kg. In outline: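 Neutropenic mice given a single ip dose (1.25, 5 or 20 mg/kg) 2 h after tail-vein infection. Kidneys from 3 mice per time point collected nine times over 96 h. Homogenates serially diluted 1:10 and plated on SDA, 24 h at 35°C. Detection limit 100 CFU/ml.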

The test system of series [17] is Nakaseomyces glabratus. Description: Antifungal activity against Candida glabrata 5376 infected in neutropenic ICR/Swiss mouse candidiasis model assessed as dose required to maintain […] of 3.71 +/- 0.21 log10CFU per kidney administered intraperitoneally every 16 hrs up to 4 days measured per 96 hrs.

Molecules are shown by their SMILES. In brackets after ≈: the same amount, converted by molar mass. Activity calls are given as the source filed them. The rule behind the calls is not given here. Starred links: 1 amine or outer side, 2 acyl side, 3 side chain; linkers in the order of their positions; H or OH if unused. Positions of bridges follow the written chain, without caps; N, C: chain ends. Non-standard residues stand in square brackets, D forms with d. Residues, ends and D or L forms follow the SMILES beside them. *: point of attachment. pTerphenylCO(4''-OnC5H11) = CCCCCOc1ccc(-c2ccc(-c3ccc(C(=O)*)cc3)cc2)cc1; Orn(4R-OH,5R-OH) = O=C([C@H](C[C@@H](O)[C@@H](O)N[*:3])N[*:1])[*:2]; hTyr(3S-OH,4S-OH) = N[C@H](C(=O)O)[C@H](O)[C@@H](O)c1ccc(O)cc1; Pro(3S-OH,4S-Me) = C[C@H]1CN[C@H](C(=O)O)[C@H]1O; Hyp = O=C(O)[C@@H]1C[C@@H](O)CN1

`CCCCCOc1ccc(-c2ccc(-c3ccc(C(=O)N[C@H]4C[C@@H](O)[C@@H](O)NC(=O)[C@@H]5[C@@H](O)[C@@H](C)CN5C(=O)[C@H]([C@@H](C)O)NC(=O)[C@H]([C@H](O)[C@@H](O)c5ccc(O)cc5)NC(=O)[C@@H]5C[C@@H](O)CN5C(=O)[C@H]([C@@H](C)O)NC4=O)cc3)cc2)cc1` [ANIDULAFUNGIN] ({pTerphenylCO(4''-OnC5H11)}-[Orn(4R-OH,5R-OH)]T[Hyp][hTyr(3S-OH,4S-OH)]T[Pro(3S-OH,4S-Me)]; lactam 1-C): the Activity came to 27.4 mg/kg in series [1]; 2.45 mg/kg in [3]; 2 mg/kg in series [4]; 8.1 mg/kg in [6]; 3.72 mg/kg in series [8]; 11.8 mg/kg in series [9]. Also, in series [17], the Activity is 30 mg/kg. Moreover, the result in [2] and in series [16] was Active. Further, in series [5], the Fu is 1%. In addition, in [7], the ED50 is 3.14 mg/kg. Also, the MIC in [10] was determined as 0.12 µg/mL (≈ 0.105 µM); in [12], 2 µg/mL (≈ 1.75 µM). In addition, the log10cfu worked out at 2.37 in series [11] and 4 in series [13]. Further, the Cmax in series [14] stood at 60 µg/mL. For the same compound, in [15], the fraction unbound at 0.5 h is 0.2.
